Results as given in ChEMBL document CHEMBL1145243, “Synthesis and bladder smooth muscle relaxing properties of substituted 3-amino-4-aryl-(and aralkyl-)cyclobut-3-ene-1,2-diones” (Bioorg Med Chem Lett, 2005).

Legend:
Format in all cases: functional
Rattus norvegicus [1] = species: Rattus norvegicus; test: In vitro inhibitory concentration required to relax KCl-induced contractions in rat bladder detrusor muscle strips
Rattus norvegicus [2] = species: Rattus norvegicus; test: Percent of reversal of rat bladder detrusor muscle relaxation (resulting from compound treatment) by addition of glyburide
Rattus norvegicus [3] = species: Rattus norvegicus; test: In vitro inhibitory concentration required to relax KCl-induced contractions in rat aortic rings; settings: Aorta
Method in brief: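 Rat aortic rings were contracted with KCl and then exposed to drug. The value is the drug concentration (μM) that relaxed the KCl-induced contraction by 50%, reported ± SE.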

[4] = Rattus norvegicus, read-out: IC50

IC50 (Rattus norvegicus [1]; [4])	IC50 (Rattus norvegicus [3])	IC50 (Rattus norvegicus [1])	Compound	Reversal (Rattus norvegicus [2])
> 30 µM	–	–	COc1ccc(-c2c(NCCc3cccc(C(F)(F)F)c3)c(=O)c2=O)cc1	0%
> 30 µM	–	–	CC(Nc1c(Cc2ccc(C#N)cc2)c(=O)c1=O)C(C)(C)C (stereo not given)	0%
2.5 µM	37.6 µM	–	CCC(C)(C)/N=c1/c(-c2ccc(OC)cc2)c(O)c1=O	0%
12 µM	46.2 µM	–	COc1ccc(-c2c(N(C)C(C)C)c(=O)c2=O)cc1	0%
> 30 µM	–	–	COc1ccc(-c2c(NCC(C)c3ccccc3)c(=O)c2=O)cc1 (stereo not given)	0%
–	–	Contracted	CCC(C)(C)Nc1c(-c2ccc(OCCCc3ccccc3)cc2)c(=O)c1=O	–
27 µM	–	–	COc1ccc(-c2c(NC(C)c3ccccc3)c(=O)c2=O)cc1 (stereo not given)	0%
> 30 µM	–	–	COc1ccc(Cc2c(NC(C)C(C)(C)C)c(=O)c2=O)cc1 (stereo not given)	0%
0.37 µM	0.064 µM	–	C[C@@H](Nc1c(Nc2ccc(C#N)cc2)c(=O)c1=O)C(C)(C)C	110%
0.09 µM	0.017 µM	–	CCc1cc(C#N)ccc1Nc1c(N[C@H](C)C(C)(C)C)c(=O)c1=O	77%
> 30 µM	–	–	COc1ccc(C(C(C)=O)c2c(NC(C)C(C)(C)C)c(=O)c2=O)cc1 (stereo not given)	0%
> 30 µM	–	–	CC(Nc1c(/C=C/c2ccc(Br)cc2)c(=O)c1=O)C(C)(C)C (stereo not given)	25%
> 30 µM	–	–	CCC(C)(C)Nc1c(-c2cccnc2)c(=O)c1=O	0%
2.94 µM	–	–	CC(Nc1c(/C=C/c2ccc(C#N)cc2)c(=O)c1=O)C(C)(C)C (stereo not given)	0%
16.2 µM	–	–	CC(=O)C(c1ccc(C(F)(F)F)cc1)c1c(NC(C)C(C)(C)C)c(=O)c1=O (stereo not given)	0%
> 30 µM	–	Contracted	CCC(C)(C)/N=c1/c(-c2cccc(OC)c2)c(O)c1=O	–
